Experiments:
Type in all cases: functional
[1] = tested on: DU-145; test: Cytotoxicity against human DU145 cells assessed as cellular growth at 10 uM after 48 hrs by SRB assay
Outline: (§1)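 NCI60 single-dose screen of cells in RPMI 1640 with 5% FBS and 2 mM L-glutamine, preincubated 24 h at 37 °C, 5% CO₂. Cells were then exposed 48 h to compound added from DMSO stock. TCA-fixed, stained with 0.4% SRB in 1% acetic acid, dye solubilised in 10 mM Tris base and read at 515 nm. Growth is given as percent of untreated control.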

[2] = tested on: KM12; test: Cytotoxicity against human KM12 cells assessed as cellular growth at 10 uM after 48 hrs by SRB assay; outline: as §1
[3] = tested on: SR; test: Cytotoxicity against human SR cells assessed as cellular growth at 10 uM after 48 hrs by SRB assay
Outline: (§2)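 NCI-60 panel lines grown in RPMI 1640 with 5% FBS and 2 mM L-glutamine. Plated at 5000–40,000 cells/well and preincubated 24 h at 37 °C, 5% CO₂, with time-zero plates fixed in TCA. Compounds, dissolved in DMSO and diluted in medium, were applied for 48 h. Cells were TCA-fixed (10% final for adherent, 16% for suspension) and stained with 0.4% SRB in 1% acetic acid. Dye was solubilised in 10 mM Tris base and read at 515 nm; growth was expressed as a percentage of untreated control.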

[4] = tested on: A549; test: Cytotoxicity against human A549 cells assessed as cellular growth at 10 uM after 48 hrs by SRB assay; outline: as §1
[5] = tested on: HCT-116; test: Cytotoxicity against human HCT116 cells assessed as cellular growth at 10 uM after 48 hrs by SRB assay; outline: as §1
[6] = tested on: NCI-H226; test: Cytotoxicity against human NCI-H226 cells assessed as cellular growth at 10 uM after 48 hrs by SRB assay; outline: as §2
[7] = tested on: SF-539; test: Cytotoxicity against human SF539 cells assessed as cellular growth at 10 uM after 48 hrs by SRB assay; outline: as §2
[8] = tested on: SNB-75; test: Cytotoxicity against human SNB75 cells assessed as cellular growth at 10 uM after 48 hrs by SRB assay; outline: as §2
[9] = tested on: OVCAR-4; test: Cytotoxicity against human OVCAR4 cells assessed as cellular growth at 10 uM after 48 hrs by SRB assay; outline: as §2
[10] = tested on: NCI/ADR-RES; test: Cytotoxicity against human NCI/ADR-RES cells assessed as cellular growth at 10 uM after 48 hrs by SRB assay; outline: as §2
[11] = tested on: SN12C; test: Cytotoxicity against human SN12C cells assessed as cellular growth at 10 uM after 48 hrs by SRB assay; outline: as §2
[12] = tested on: MDA-MB-468; test: Cytotoxicity against human MDA-MB-468 cells assessed as cellular growth at 10 uM after 48 hrs by SRB assay; outline: as §2
[13] = tested on: KM12; test: Antitumor activity against human KM12 cells after 48 hrs by SRB assay; conditions: KM12, 48 h
Outline: (§3)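 NCI60 panel in RPMI 1640 with 5% FBS and 2 mM L-glutamine. Cells were plated at 5000–40,000/well by doubling time, held 24 h, then time-zero plates were TCA-fixed. Five concentrations (10-fold or half-log dilutions of DMSO stocks) were applied for 48 h at 37 °C, 5% CO2. Cells were fixed with cold TCA (10% final adherent, 16% suspension) and stained with 0.4% SRB. Bound dye was dissolved in 10 mM Tris and read at 515 nm. GI50, TGI and LC50 were calculated per line.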

[14] = tested on: U-251; test: Antitumor activity against human U251 cells after 48 hrs by SRB assay; conditions: U-251, 48 h
Outline: (§4)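 NCI60 panel cells grown in RPMI 1640 with 5% FBS and 2 mM L-glutamine, plated at 5000–40,000 cells/well and preincubated 24 h at 37 °C, 5% CO₂. Compound was added from DMSO at five concentrations, 10-fold or 1/2 log dilutions, then incubated 48 h.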

[15] = tested on: SK-MEL-2; test: Antitumor activity against human SK-MEL-2 cells after 48 hrs by SRB assay; conditions: SK-MEL-2, 48 h; outline: as §4
[16] = tested on: NCI/ADR-RES; test: Antitumor activity against human NCI/ADR-RES cells after 48 hrs by SRB assay; outline: as §3
[17] = tested on: CAKI-1; test: Antitumor activity against human Caki1 cells after 48 hrs by SRB assay; conditions: CAKI-1, 48 h; outline: as §3
[18] = tested on: ACHN; test: Antitumor activity against human ACHN cells after 48 hrs by SRB assay; outline: as §3
[19] = tested on: A498; test: Antitumor activity against human A498 cells after 48 hrs by SRB assay; conditions: A498, 48 h; outline: as §3
[20] = tested on: NCI-H460; test: Antitumor activity against human NCI-H460 cells after 48 hrs by SRB assay; conditions: NCI-H460, 48 h; outline: as §3
[21] = tested on: NCI-H23; test: Antitumor activity against human NCI-H23 cells after 48 hrs by SRB assay; conditions: NCI-H23, 48 h; outline: as §3
[22] = tested on: RPMI-8226; test: Antitumor activity against human RPMI8226 cells after 48 hrs by SRB assay; conditions: RPMI-8226, 48 h; outline: as §3
[23] = tested on: K562; test: Antitumor activity against human K562 cells after 48 hrs by SRB assay; conditions: K562, 48 h; outline: as §3
[24] = tested on: SK-MEL-28; test: Antitumor activity against human SK-MEL-28 cells after 48 hrs by SRB assay; conditions: SK-MEL-28, 48 h; outline: as §4
[25] = read-out: LC50 (the source's name)
[26] = read-out: pLC50 (the source's name) (converted)

## COc1ccc(/C(=C2\O[C@@H]([C@H]3COC(C)(C)O3)[C@H]3OC(C)(C)O[C@@H]23)c2cc(OC)c(OC)c(OC)c2)cc1O
[1]
  Activity: 45.59%
[2]
  Activity: 5.71%
[3]
  Activity: -13.6%
[4]
  Activity: 80.05%
[5]
  Activity: 78.08%
[6]
  Activity: 112.98%
[7]
  Activity: 21.53%
[8]
  Activity: 24.26%
[9]
  Activity: 105.57%
[10]
  Activity: -10.52%
[11]
  Activity: 84.5%
[12]
  Activity: 112.6%
[13]
  GI50: 4.1 µM
  LC50: 72.9 µM
  TGI: 17.8 µM
[14]
  GI50: 3.12 µM
  TGI: 11.8 µM
[14]; [25]
  CC50: > 100 µM
[15]
  GI50: 1.53 µM
  TGI: 4.12 µM
[15]; [25]
  CC50: 24.1 µM
[16]
  GI50: 4.26 µM
  LC50: > 100 µM
  TGI: 22.3 µM
[17]; read-out: GI50
  GI50: 14.6 µM
[17]; [25]
  CC50: > 100 µM
[17]; read-out: TGI
  TGI: 42.2 µM
[17]; read-out: pGI50 (converted)
  GI50: 14.8 µM
[17]; [26]
  CC50: > 100 µM
[17]; read-out: pTGI (converted)
  TGI: 42.7 µM
[18]; read-out: GI50
  GI50: 15.4 µM
[18]; [25]
  CC50: > 100 µM
[18]; read-out: TGI
  TGI: > 100 µM
[18]; read-out: pGI50 (converted)
  GI50: 15.5 µM
[18]; [26]
  CC50: > 100 µM
[18]; read-out: pTGI
  TGI: > 100 µM
[19]; read-out: GI50
  GI50: 32.1 µM
[19]; [25]
  CC50: > 100 µM
[19]; read-out: TGI
  TGI: 97.4 µM
[19]; read-out: pGI50 (converted)
  GI50: 32.4 µM
[19]; [26]
  CC50: > 100 µM
[19]; read-out: pTGI (converted)
  TGI: 97.7 µM
[20]; read-out: GI50
  GI50: 29.3 µM
[20]; [25]
  CC50: > 100 µM
[20]; read-out: TGI
  TGI: > 100 µM
[20]; read-out: pGI50 (converted)
  GI50: 29.5 µM
[20]; [26]
  CC50: > 100 µM
[20]; read-out: pTGI
  TGI: > 100 µM
[21]; read-out: GI50
  GI50: 21.8 µM
[21]; [25]
  CC50: > 100 µM
[21]; read-out: TGI
  TGI: 74.9 µM
[21]; read-out: pGI50 (converted)
  GI50: 20.9 µM
[21]; [26]
  CC50: > 100 µM
[21]; read-out: pTGI (converted)
  TGI: 74.1 µM
[22]
  LC50 (concentration killing 50% of starting cells): > 100 µM
[22]; read-out: GI50
  GI50: 4.82 µM
[22]; read-out: TGI
  TGI: 34 µM
[22]; read-out: pGI50 (converted)
  GI50: 4.79 µM
[22]; [26]
  CC50: > 100 µM
[22]; read-out: pTGI (converted)
  TGI: 33.9 µM
[23]; read-out: GI50
  GI50: 6.28 µM
[23]; [25]
  CC50: > 100 µM
[23]; read-out: TGI
  TGI: > 100 µM
[23]; read-out: pGI50 (converted)
  GI50: 6.31 µM
[23]; [26]
  CC50: > 100 µM
[23]; read-out: pTGI
  TGI: > 100 µM
[24]
  LC50 (50% lethal concentration): > 100 µM
[24]; read-out: GI50
  GI50: 10.6 µM
[24]; read-out: TGI
  TGI: > 100 µM
[24]; read-out: pGI50 (converted)
  GI50: 10.5 µM
[24]; [26]
  CC50: > 100 µM
[24]; read-out: pTGI
  TGI: > 100 µM

Reference: ChEMBL document CHEMBL1828575, “Design, synthesis and antiproliferative activities of biarylolefins based on polyhydroxylated and carbohydrate scaffolds” (Eur J Med Chem, 2011)
